Test: Toxicity liver stage against HepG2, at 10uM
Type: cell-based
Set-up: test concentration 10 uM, cell line HepG2-A16-CD81EGFP
Details: human, HepG2-A16-CD81EGFP cells; read-out: INHIBITION
How it was run: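 Uninfected HepG2-A16-CD81EGFP cells, 3 × 10^3 per well, 1536-well, plated on prespotted compound at 10 μM final, parasite-free screening media added to match infected plates; puromycin 10 μM positive, DMSO 0.5% negative; run in parallel with 48 h PbLuc assay at 37 °C, 5% CO2; viability by CellTiter-Glo luminescence, normalized to controls.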

Row | SMILES | cytotoxicity at 10 µM
1 | O=C(CNC(=O)N1CCc2c([nH]c3ccc(Cl)cc23)C1)NCCCO | 5.36%
2 | CCC(=O)NCC(Cc1cccc(F)c1)n1cccc1 (configuration not stated) | -0.765%
3 | CCCS(=O)(=O)N1CCC2(CCCC(=O)N2C)CC1 | 3.29%
4 | CN(Cc1ccco1)C1CCC12CCN(C(=O)c1ccncc1)CC2 (configuration not stated) | 2.82%
5 | CC(=O)N1CCC2(CCN(S(=O)(=O)c3ccccc3)CC2)C1 | -2.83%
6 | Cc1nc(COCC2CNCc3nccn3C2)cs1 (configuration not stated) | 1.79%
7 | CN1CC[C@]2(CN(C(=O)[C@H]3CCCO3)C[C@H]2c2ccccc2)C1=O | 8.49%
8 | CN1C[C@@H]2COC[C@]2(C(=O)NCc2cccs2)C1 | 9.22%
9 | c1cncc(COCC2CN(Cc3ccsc3)Cc3ccnn3C2)c1 (configuration not stated) | -140%
10 | CC(C)NC(=O)C1CCN(c2nc3nc[nH]c(=O)c3s2)CC1 | -3.79%
11 | Cc1nn(C)c(=O)c2nn(-c3ccc(F)cc3)c(C)c12 | -0.839%
12 | CNC(=O)[C@H]1C[C@@H]2CN(C(=O)c3ccco3)C[C@@H]2N1S(C)(=O)=O | -10.2%
13 | c1cnc(-c2nn3c(CN4CCOCC4)nnc3s2)cn1 | 7.74%
14 | NC(=O)c1c[nH]nc1NCc1ccc2c(c1)OCO2 | -2.9%
15 | Cc1cc(C)nc(N2CCC(c3cccc(CCC(=O)O)n3)CC2)n1 | 0.343%
16 | Cc1oc2c(c1C(=O)N1CC[C@H](O)[C@]3(CCCO3)C1)CCCC2 | 2.75%
17 | COc1ccc(C(=O)N2CCOCC2c2[nH]ncc2C)cc1F (configuration not stated) | 2.21%
18 | Cc1cccc2nc(C(=O)N3CCCC[C@]4(C)NC(=O)CCC[C@H]34)cn12 | -1.85%
19 | O=C(NCCO)C1CN(c2cncnc2)CCO1 (configuration not stated) | -29.9%
20 | COc1cccc(CC(=O)N2CCCC2c2nc(C)c(F)c(O)n2)c1 (configuration not stated) | -21.6%
21 | O=C(c1ccccn1)N1CCCC(c2ncncc2-c2ccncc2)C1 (configuration not stated) | -0.0141%
22 | Cn1ccc2ccnc(CC3CN(C(=O)c4cscn4)C3)c21 | -28.6%
23 | Cc1ccnc(C2CCCN2C(=O)c2cnccn2)n1 (configuration not stated) | -14.1%

Row | SMILES | cytotoxicity at 10 µM
24 | O=C(c1cc[nH]n1)N1CCc2c(nc(N3CCCCC3)[nH]c2=O)C1 | 15.5%
25 | CN1CCCC(c2cccc(CCC(=O)NCc3ccccn3)n2)C1 (configuration not stated) | -14%
26 | CC(C)N1CCC(Cc2cc(-c3cc(F)ccc3C(=O)O)ncn2)C1 (configuration not stated) | 7.49%
27 | CNc1cc(CNC(=O)c2ccncc2)nc(-c2ccncc2)n1 | -7.16%
28 | NCCCC(=O)N1CCC2(CC1)CN(C(=O)c1ccc(Cl)cc1)CCO2 | 6.83%
29 | CCC(CO)NC(=O)Nc1cc(F)ccc1SCC(F)F (configuration not stated) | 12.6%
30 | CCn1nnnc1-c1cccc(NC(=O)CCOC(C)C)c1 | -9.8%
31 | O=C(Cn1cnnn1)NC(c1ccccc1)c1ccc2c(c1)CCCO2 (configuration not stated) | -1.47%
32 | Cc1ccc(C2CSCCN2C(=O)c2ccccn2)cc1 (configuration not stated) | 2.04%
33 | CC1(C)COCCN1C(=O)CCc1nc(-c2ccncc2)no1 | -6.61%
34 | CCOc1ccc(NC(=O)c2scnc2CC)cc1CO | -9.48%
35 | Cc1cc(NC(=O)CN2CCOC(CN(C)C)C2)n(C)n1 (configuration not stated) | 0.894%
36 | COC(=O)C1(NCc2nc(C)c(C)o2)CCC(C)CC1 (configuration not stated) | -5.54%
37 | CC1CCC(N2CCC(NS(=O)(=O)CCOC(C)C)CC2)CC1 (configuration not stated) | -0.45%
38 | CN(Cc1ncnn1C)C1CCN(c2sccc2C#N)C1=O (configuration not stated) | 10.2%
39 | Cc1cc(C(=O)NC2CCN(c3nnc(C)c(C)c3C#N)CC2)no1 | -2.12%
40 | Cc1nnc(NC(=O)NCCN(C(=O)OC(C)(C)C)C2CC2)s1 | 5.53%
41 | COc1ccc(CN2CC(n3cccn3)C2)cc1F | -0.483%
42 | CCOc1cccc2c1OCC(C(=O)NC(C)Cn1cccn1)=C2 (configuration not stated) | -1.18%
43 | CCn1cnnc1CNC(=O)N1CCOC(c2ccc(F)cc2)C1 (configuration not stated) | 5.53%
44 | N#Cc1csc(CNCCOc2ccc(Cl)cn2)c1 | -5.59%
45 | O=C(NCc1ccc(N2CC=CC2)cc1)Nc1nnc(C2CC2)s1 | 7.25%
46 | COC(=O)NCC(=O)NCC(C)(C)c1cccc(C(F)(F)F)c1 | -3.36%

Row | SMILES | cytotoxicity at 10 µM
47 | O=C(c1cccnc1O)N(Cc1cccs1)CC1CCCO1 (configuration not stated) | -11.5%
48 | Cc1ccc(OCC(=O)NCC(F)(F)F)nc1 | 0.84%
49 | CS(=O)(=O)NCC1CCCN(C(=O)Nc2ccccc2F)C1 (configuration not stated) | -145%
50 | CCCN(CC(F)F)C(=O)CCc1c(C)nc2cc(O)nn2c1C | -147%
51 | CCc1nccn1C1CCCN(C(=O)c2cc(C3CC3)on2)C1 (configuration not stated) | -6.96%
52 | O=C(CNC(=O)Nc1c(F)cc(F)cc1-c1ccccc1)NC1CC1 | -13.5%
53 | CC(C)c1nnc2n1CC(CNCc1nnc(C(C)(C)C)o1)CC2 (configuration not stated) | -21.6%
54 | COCCS(=O)(=O)NC(C)c1ccccc1Br (configuration not stated) | 1.02%
55 | CCN(C(=O)NCc1ncc(C)c(OC)c1C)C(C)c1cccnc1 (configuration not stated) | 1.84%
56 | Cc1cc(S(=O)(=O)Nc2onc(C)c2C)c(C)s1 | -4.96%
57 | CC(c1ccccc1)N1CCC(NC(=O)CCc2ccsc2)CC1 (configuration not stated) | 0.91%
58 | CCC(C)(C)NC(=O)CSCc1ccc(S(=O)(=O)N(C)C)o1 | 5.94%
59 | COc1ccc(C(NCc2cccc(O)c2)C2CC2)cc1 (configuration not stated) | 4.99%
60 | Cc1ccc(CCC(=O)N(C)CCN2CCOCC2)c(C)c1 | -4.51%
61 | Cc1ccc(CC2CCCN2CC(=O)NCc2cccnc2)cc1 (configuration not stated) | -3.83%
62 | CS(=O)(=O)N[C@@H]1CCN(Cc2ccncc2)[C@H]1Cc1cccnc1 | -79.7%
63 | COCCC(=O)N1CCC2(CN(Cc3cccc(F)c3)C2)C1 | -74%
64 | CNc1ncc(-c2ccc(NC(=O)[C@@H]3CCCCN3)cc2)cn1 | -7.66%
65 | CN1CCN(CC2CC2)C(=O)c2cnc(N3CCC(CO)CC3)nc21 | -3.14%
66 | Cc1nc(O)cc(CCNC(=O)CN2CCCCCC2)n1 | 0.458%
67 | Cc1cnc(C)c(N2CCC(C(=O)O)(n3ccc(C(C)(C)C)n3)CC2)n1 | 20.4%
68 | CC(=O)NC1CCN(c2nc(C)nc3c2c(C)nn3C)C1 (configuration not stated) | 8.32%
69 | COCCN1CCC(CN(CC2CCCO2)C(=O)Cc2cccs2)CC1 (configuration not stated) | -0.894%

Row | SMILES | cytotoxicity at 10 µM
70 | Cc1ccccc1C1CCN(CCn2cc(-c3nccs3)nn2)C1 (configuration not stated) | -1.29%
71 | CN(Cc1nc(C2CC2)no1)C(=O)CN1CC(c2ccccc2)CC1=O (configuration not stated) | 2.11%
72 | CSc1ccccc1-n1ccnc1-c1cn(C2CCNCC2)nn1 | -0.67%
73 | COCc1ncn(Cc2nc(-c3ccc(OC)c(OC)c3)oc2C)n1 | -4.77%
74 | Cc1cc(C)n(CC(C)NCCN2CCc3ccccc32)n1 (configuration not stated) | -7.73%
75 | COc1ccc2c(c1)CC(C(=O)N(C)Cc1noc3c1CCCC3)CO2 (configuration not stated) | -0.551%
76 | CSc1nccc(NCC2CNCCO2)n1 (configuration not stated) | 2.56%
77 | O=C(O)c1ccnc(-c2ccnc(N3CCCCCC3)n2)c1 | -10%
78 | CCN1CC2(CCN(CC3COCCO3)CC2)OC1=O (configuration not stated) | -4.15%
79 | CC(=O)N1CCCN(c2nccc(-c3cn(C)nc3C)n2)CC1 | 22.3%
80 | CN(Cc1cnccn1)S(=O)(=O)N1CCCC1c1ccco1 (configuration not stated) | -15.6%
81 | CC(O)CNCc1c(C(C)C)nn(C)c1N1CCOCC1 (configuration not stated) | -3.48%
82 | COc1cccc(-n2nnc(C(=O)N3CCN(C(C)=O)CC3)c2C)c1 | -13.2%
83 | CC(Nc1cccc(CN2CCOC2=O)c1)C(=O)NC(=O)NC(C)(C)C (configuration not stated) | -10.9%
84 | Cc1nc(C)n(CC2CCCCN2CCc2ccncc2)n1 (configuration not stated) | -6.3%
85 | Cc1nc2ccccc2c(=O)n1CCCC(=O)N1CCNC(=O)CC1 | -11.8%
86 | CCn1cnnc1C1CCN(C(=O)c2ccccc2OC)CC1 | -8.62%
87 | Cn1ccnc1CN1CCCN(C(=O)c2ccc3c(c2)COC3)CC1 | -10.9%
88 | Cc1ncsc1C(=O)NCCSCCCO | -11.3%
89 | CC(=O)NC1CCCN(C(=O)Nc2cnc3c(cnn3C(C)C)c2)C1 (configuration not stated) | -4.67%
90 | Cn1cc(C(=O)NC2CCN(Cc3ccn(C)c(=O)c3)CC2)cn1 | -16.7%
91 | CNc1nc(CNC(=O)Nc2cccc(F)c2C)cs1 | -5.43%
92 | Cc1cccc(-c2nc(CN3CCc4cnc(C)nc4C3)no2)c1 | -8.42%

Row | SMILES | cytotoxicity at 10 µM
93 | O=C1CC2(CCCNC2)C(=O)N1Cc1ccc(Cl)cc1 (configuration not stated) | -1.57%
94 | CC(C)C(=O)N1CC[C@H]2N(C)CC[C@@]2(C(=O)N2CCCC2)CC1 | 5.5%
95 | CC(=O)N1CC[C@H]2OCC[C@@]2(C(=O)NCCc2ccccn2)C1 | 6%
96 | C[C@H]1CN(CC2CCOCC2)C[C@@]12CCN(Cc1cccnc1)C2=O | 1.73%
97 | COCCC(=O)N1CCC2(CCN(Cc3ccc(C)cc3)CC2)C1 | -74.4%
98 | c1cnc2c(c1)CN(C1CCOC1)CCN2CC1CC1 (configuration not stated) | 4.92%
99 | c1ccc(CN2CCc3c(COCc4ccncc4)cncc3C2)nc1 | 6.53%
100 | CN(C)C[C@]12COC[C@H]1CN(Cc1ccc3ccccc3n1)C2 | 6.77%
101 | O=C1[C@@H]2CN(C3CCOCC3)C[C@H]2CCN1CC1CC1 | 4.17%
102 | O=C(c1cscn1)N1C[C@H]2CCCC(OCc3cccnc3)[C@H]2C1 (some centres not stated) | -6.61%
103 | O=C(Nc1ccccc1)C1CN(CC2CC2)CC12CCOCC2 (configuration not stated) | -6.36%
104 | O=C1[C@H]2CN(Cc3ccc(F)cc3)C[C@H]2CN1CCN1CCCC1 | -13.2%
105 | Cc1c(F)cccc1S(=O)(=O)NCCN | 1.99%
106 | Cn1nc(Cn2ccnc2)c2c1CN(c1ncccn1)C2 | 5.3%
107 | CC[C@@H]1N(CC2CC2)CCC[C@]12CCC(=O)N2CCOC | -5.15%
108 | Cc1ccc2c(n1)N(C)CCN(Cc1ccco1)C2 | -4.97%
109 | CCn1cc(CN2C[C@@H]3CC[C@H]2CN(C(=O)C2CCC2)C3)cn1 | 3.5%
110 | Cc1nnsc1C(=O)N1C[C@@H]2CC[C@H]1CN(c1cnccn1)C2 | 9.88%
111 | CC(C)(C)CC(=O)N1C[C@@H]2C[C@@H]1CN2 | 6.59%
112 | Nc1ncnc2[nH]c(N3CCCCC3)nc12 | -1.43%

— ChEMBL document CHEMBL4513216, “Probing the Open Global Health Chemical Diversity Library for Multistage-Active Starting Points for Next-Generation Antimalarials” (ACS Infect Dis, 2020)
